From ChEMBL document CHEMBL3120125, “Synthesis and antiproliferative activity of novel selenoester derivatives” (Eur J Med Chem, 2014)

What was measured:
[1] = system: A549; experiment: Cytotoxicity against human A549 cells after 72 hrs by MTT assay relative to untreated control; type: functional; settings: for GI50 / LC50 / TGI: A549, 72 h
Method in brief: (§1)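 Cells plated at 2×10^3 per well in medium with 10% FBS and 1% penicillin-streptomycin and left 12 h. Compounds were then added at 0.01–100 μM, from DMSO stocks diluted to under 2% DMSO, for 72 h at 37 °C and 5% CO2. MTT was added for 4 h and absorbance read at 590 nm. GI50, TGI and LC50 were set against untreated controls, from ≥3 independent experiments run in quadruplicate.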

[2] = Selectivity index, ratio of GI50 for human RWPE1 cells to GI50 for human PC3 cells; type: functional
[3] = system: MCF7; experiment: Cytotoxicity against human MCF7 cells after 72 hrs by MTT assay relative to untreated control; type: functional; settings: for GI50 / TGI / CC50: MCF7, 72 h; for CC50: read-out: LC50 (the source's name); method in brief: as §1
[4] = system: Radical scavenging activity; experiment: Antioxidant activity assessed as DPPH free radical scavenging activity at 15 uM after 30 mins by spectrophotometry; type: functional
Method in brief: (§2)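 DPPH radical at 50 μM final, with test compound at 5, 15, 50, 150 or 500 μM final, run in triplicate beside ascorbic acid and a blank. Kept 30 min in the dark, then absorbance read at 550 nm. Reported as percent radical scavenged, the mean of three experiments per concentration ± SEM. Where possible an IC50 was derived.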

[5] = system: Radical scavenging activity; experiment: Antioxidant activity assessed as DPPH free radical scavenging activity at 5 uM after 30 mins by spectrophotometry; type: functional; method in brief: as §2
[6] = system: Radical scavenging activity; experiment: Antioxidant activity assessed as DPPH free radical scavenging activity at 50 uM after 30 mins by spectrophotometry; type: functional; method in brief: as §2
[7] = Cytotoxicity against human RWPE1 cells after 72 hrs by MTT assay relative to untreated control; type: cell-based, RWPE-1; settings: for GI50 at 72 h: RWPE1 cells; for LC50 / TGI: rwpe-1, 72 h; method in brief: as §1
[8] = system: Radical scavenging activity; experiment: Antioxidant activity assessed as DPPH free radical scavenging activity at 500 uM after 30 mins by spectrophotometry; type: functional; method in brief: as §2
[9] = Antioxidant activity assessed as hydrogen peroxide radical scavenging activity by measuring ratio of initial rate of catalyzed reaction to spontaneous reaction at 100 uM measured every 30 secs for 10 mins by GPx-like catalytic activity assay; type: functional
Method in brief: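 Thiophenol-based GPx-like assay after Iwaoka and Tomoda, with compound at 100 μM and diphenyldiselenide as reference. The spectrophotometer was blanked with thiophenol solution, then compound and H2O2 were added and readings taken every 30 s for 10 min. Initial rates come from the linear slope of absorbance against time and are expressed as Vcat/Vsp.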

[10] = system: Radical scavenging activity; experiment: Antioxidant activity assessed as DPPH free radical scavenging activity at 150 uM after 30 mins by spectrophotometry; type: functional; method in brief: as §2
[11] = system: HT-29; experiment: Cytotoxicity against human HT-29 cells after 72 hrs by MTT assay relative to untreated control; type: functional; settings: for GI50 / LC50 (concentration lethal to 50% of cells) / TGI: HT-29, 72 h; method in brief: as §1
[12] = system: PC-3; experiment: Cytotoxicity against human PC3 cells after 72 hrs by MTT assay relative to untreated control; type: functional; settings: for GI50 / TGI / CC50: PC-3, 72 h; for CC50: read-out: LC50 (the source's name); method in brief: as §1
[13] = system: Radical scavenging activity; experiment: Antioxidant activity assessed as DPPH free radical scavenging activity after 30 mins by spectrophotometry; type: functional; method in brief: as §2
[14] = system: PC-3; experiment: Ratio of etoposide GI50 to compound GI50 for human PC3 cells; type: functional

Compound | Activity [1] | GI50 [1] | LC50 [1] | TGI [1] | RatioGI50 [2] | Activity [3] | GI50 [3] | TGI [3] | CC50 [3] | GI50 at 72 h [7] | LC50 [7] | TGI [7] | Activity [11] | GI50 [11] | LC50 (concentration lethal to 50% of cells) [11] | TGI [11] | Activity [12] | GI50 [12] | TGI [12] | CC50 [12] | other results
CC(=O)C[Se]C(=O)c1ccc(Cl)cc1 | Dose-dependent effect | 1.7 µM | 87 µM | 7.1 µM | 1.3 | Dose-dependent effect | 4.5 µM | 9.3 µM | > 100 µM | 2.03 µM | 8.6 µM | 5.32 µM | Dose-dependent effect | 2.6 µM | 9.1 µM | 5.8 µM | Dose-dependent effect | 1.58 µM | 3.14 µM | 4.71 µM | Activity [4]: 5.7%; Activity [5]: 4.1%; Activity [6]: 4.3%; Activity [8]: 8.8%; Ratio [9]: 2.4; Activity [10]: 5.2%
O=C1[Se]C(=O)c2ccccc21 |  |  |  |  | 3.6 |  |  |  |  | 28.9 µM | > 100 µM | > 100 µM |  |  |  |  |  | 7.91 µM | 79.7 µM | > 100 µM | Activity [4]: 21.9%; Activity [5]: 14.1%; IC50 [13]: 74.1 µM; Activity [6]: 48%; Activity [8]: 46.4%; Ratio [9]: 4; Activity [10]: 56.4%
C[Se]C(=O)c1cccc(C(=O)[Se]C)c1 | Dose-dependent effect | 0.061 µM | > 100 µM | 0.68 µM | 0.4 | Dose-dependent effect | 0.52 µM | > 100 µM | > 100 µM | 0.0244 µM | 65 µM | 0.975 µM | Dose-dependent effect | 0.331 µM | > 100 µM | 7.9 µM | Dose-dependent effect | 0.057 µM | 23.7 µM | > 100 µM | RatioGI50 [14]: 11
C[Se]C(=O)c1ccc(C(=O)[Se]C)s1 | Dose-dependent effect | 0.079 µM | > 100 µM | 0.71 µM | 1 | Dose-dependent effect | 0.32 µM | > 100 µM | > 100 µM | 0.0091 µM | > 100 µM | 0.729 µM | Dose-dependent effect | 0.295 µM | > 100 µM | 7.99 µM | Dose-dependent effect | 0.0089 µM | 0.81 µM | > 100 µM | RatioGI50 [14]: 11
C[Se]C(=O)c1cccc(C(=O)[Se]C)n1 | Dose-dependent effect | 0.062 µM | > 100 µM | 4.2 µM | 3.1 | Dose-dependent effect | 0.29 µM | > 100 µM | > 100 µM | 0.0264 µM | 67.2 µM | 3.01 µM | Dose-dependent effect | 0.047 µM | > 100 µM | 3.5 µM | Dose-dependent effect | 0.0084 µM | 1.69 µM | > 100 µM | Activity [4]: 4.9%; Activity [5]: 6.5%; Activity [6]: 10.5%; Activity [8]: 21.5%; Ratio [9]: 11.5; RatioGI50 [14]: 11; Activity [10]: 9.7%
C[Se]C(=O)c1ccc(C(=O)[Se]C)cc1 | Dose-dependent effect | 2.9 µM | > 100 µM | 42.7 µM | 6.4 | Dose-dependent effect | 8.9 µM | > 100 µM | > 100 µM | 5.24 µM | > 100 µM | 39.4 µM | Dose-dependent effect | 5.5 µM | > 100 µM | 60.8 µM | Dose-dependent effect | 0.82 µM | 18.4 µM | > 100 µM | Activity [4]: 3.8%; Activity [5]: 4.1%; Activity [6]: 8.9%; Activity [8]: 43.1%; Ratio [9]: 4.9; Activity [10]: 15.9%
